Reference: ChEMBL document CHEMBL4014341, “Discovery of a Human Neuromedin U Receptor 1-Selective Hexapeptide Agonist with Enhanced Serum Stability” (J Med Chem, 2017)
Peptide text beside a SMILES is read from it.

Biological target: T1, Neuromedin-U receptor 1 (Homo sapiens, UniProt Q9HB89)
T1 sequence (Q9HB89 whole entry): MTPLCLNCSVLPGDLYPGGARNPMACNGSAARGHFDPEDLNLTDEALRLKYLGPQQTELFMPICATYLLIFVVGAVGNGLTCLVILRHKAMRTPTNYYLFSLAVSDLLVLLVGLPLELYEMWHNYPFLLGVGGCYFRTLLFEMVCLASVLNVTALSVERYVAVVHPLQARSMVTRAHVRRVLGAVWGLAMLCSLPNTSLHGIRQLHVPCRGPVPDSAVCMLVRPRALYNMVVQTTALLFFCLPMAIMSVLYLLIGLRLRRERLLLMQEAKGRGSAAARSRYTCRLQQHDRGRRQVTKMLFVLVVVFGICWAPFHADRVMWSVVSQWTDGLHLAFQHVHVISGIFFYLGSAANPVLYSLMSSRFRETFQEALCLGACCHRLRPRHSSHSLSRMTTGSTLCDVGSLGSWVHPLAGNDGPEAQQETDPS
Experiment: Agonist activity at human NMUR1 expressed in CHO cells assessed as induction of Ca2+ flux after 18 hrs by Fluo-4 AM dye based FLIPR assay
Assay type: functional, cell-based
Procedure, shortened: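 CHO cells stably expressing human NMUR1 or NMUR2 were seeded at 2.0 × 10^4/well. After 18 h they were loaded 40 min with 4 μM Fluo-4 AM in HBSS/10 mM HEPES/2.5 mM probenecid pH 7.4 with 1% FCS, then washed. Peptides in buffer with 0.05% BSA/0.001% Triton X-100 were tested at 10−12−10−6 M in triplicate. Calcium flux was read by FLIPR from the maximal value, and EC50 was obtained by curve fitting.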

- EC50: 0.17 nM
Compound: CC(C)C[C@H](NC(=O)[C@H](Cc1ccccc1)NC(=O)[C@H](Cc1ccc(O)cc1)NC(=O)CNC(=O)[C@H](CCCNC(=N)N)NC(=O)[C@H](CO)NC(=O)[C@H](CCC(N)=O)NC(=O)[C@H](CO)NC(=O)[C@H](C)NC(=O)[C@H](Cc1ccccc1)NC(=O)[C@@H]1CCCN1C(=O)[C@H](CO)NC(=O)[C@H](CCC(N)=O)NC(=O)[C@H](Cc1ccccc1)NC(=O)[C@H](CCC(=O)O)NC(=O)[C@H](CCC(=O)O)NC(=O)[C@H](CC(=O)O)NC(=O)[C@@H](NC(=O)[C@H](CCCNC(=N)N)NC(=O)[C@@H](N)Cc1ccccc1)C(C)C)C(=O)N[C@@H](Cc1ccccc1)C(=O)N[C@@H](CCCNC(=N)N)C(=O)N1CCC[C@H]1C(=O)N[C@@H](CCCNC(=N)N)C(=O)N[C@@H](CC(N)=O)C(N)=O (H-FRVDEEFQSPFASQSRGYFLFRPRN-NH2)
